Screens from PubChem.
A selection: hits, their analogues and other compounds. The true share with any hit is near 1.8%.
CHRM4 PAM = human M4 muscarinic receptor positive allosteric modulators, primary screen, CHO-K1 cells, Fluo-8 calcium fluorescence; Muscarinic acetylcholine receptor M4 (Homo sapiens), P08173; CHO-K1 hM4/Gqi5, ACh EC20; 0% = ACh EC20, 100% = maximal ACh; activation, % at 3 µM; 0.4% of 360,000 active; AID 624126, 2012;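 active = activation above its plate's cutoff, the mean activation of sample wells plus 3 SD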
M5 PAM = human M5 muscarinic receptor positive allosteric modulators, primary screen, CHO-K1 cells, Fluo-8 calcium fluorescence. CHO-K1 hM5, ACh EC20 PAM; 0% = ACh EC20, 100% = ACh EC100. 0.3% of 360,000 active. activation, % at 3 µM. Muscarinic acetylcholine receptor M5 (Homo sapiens), P08912;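 active = activation above the run cutoff, the mean activation of all test compounds plus 3 SD, cut at about 18% in these data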
Target sequence (P08912 whole entry, looked up): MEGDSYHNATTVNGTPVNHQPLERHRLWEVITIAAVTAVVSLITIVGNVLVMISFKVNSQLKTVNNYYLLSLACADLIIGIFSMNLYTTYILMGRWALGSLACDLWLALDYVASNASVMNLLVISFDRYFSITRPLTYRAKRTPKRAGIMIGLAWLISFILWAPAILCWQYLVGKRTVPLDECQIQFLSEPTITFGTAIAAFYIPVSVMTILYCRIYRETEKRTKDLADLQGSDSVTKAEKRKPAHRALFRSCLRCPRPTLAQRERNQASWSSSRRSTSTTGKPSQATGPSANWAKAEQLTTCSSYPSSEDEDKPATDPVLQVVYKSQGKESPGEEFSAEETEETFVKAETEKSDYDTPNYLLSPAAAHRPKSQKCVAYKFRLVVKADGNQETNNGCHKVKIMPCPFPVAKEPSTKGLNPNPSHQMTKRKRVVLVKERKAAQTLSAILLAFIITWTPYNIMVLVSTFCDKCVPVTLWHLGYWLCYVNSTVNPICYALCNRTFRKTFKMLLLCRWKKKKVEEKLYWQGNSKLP
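Assay system: CHO-K1 hM5 cells / Incubation: Fluo-8 loading 80 min at 37 °C plus 30 min room temperature / Technique: Fluo-8 calcium dye fluorescence, kinetic read / Repeats: single replicate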
M4 ag = human M4 muscarinic receptor agonists, primary screen, CHO-K1 cells, Fluo-8 calcium fluorescence | CHO-K1 hM4/Gqi5; vehicle 0%, full acetylcholine response 100% | Muscarinic acetylcholine receptor M4 (Homo sapiens), P08173 | 0.14% of 360,000 active | activation, % at 3 µM;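 active = activation above the run mean over all test wells plus 3 SD, cut at about 32% in these data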;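 also: peak over basal fluorescence ratio per well then scaled between controls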
M5 antag = human M5 muscarinic receptor antagonists, primary screen, CHO cells, Fluo-8 calcium fluorescence. inhibition, % at 3 µM. 0.59% of 360,000 active. CHO-hM5 cells, ACh EC80. AID 624040, 2012;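 active = inhibition above a per-plate cutoff, the mean of that plate's test compounds plus 3 SD, cut at about 27% in these data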
CHRM4 antagonist = human M4 muscarinic receptor antagonists, primary screen, CHO cells, Fluo-8 calcium fluorescence. inhibition, % at 3 µM. CHO-hM4 cells, ACh EC80. 0.73% of 360,000 active;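 active = inhibition above its plate's cutoff, the mean inhibition of sample wells plus 3 SD, cut at about 27% in these data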
CHRM5 agonist = human M5 muscarinic receptor agonists, primary screen, CHO-K1 cells, Fluo-8 calcium fluorescence; Muscarinic acetylcholine receptor M5 (Homo sapiens), P08912; CHO-K1 hM5 cells; 0% DMSO wells, 100% maximal acetylcholine response; activation, % at 3 µM; 0.19% of 360,000 active; AID 624037, 2012;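 active = activation above the run's mean over test compounds plus 3 SD, cut at about 23% in these data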;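 also: signal is peak over basal fluorescence ratio across the kinetic read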
Large screens that a line does not name were inactive.

CCN1C(=O)c2cccc3c(N)ccc(c23)C1=O	M4 ag 317, M5 antag 27, CHRM4 antagonist 44, CHRM5 agonist 104
COC(=O)Nc1ccc(S(=O)(=O)NNC(=O)c2c(O)c3ccccc3n(C)c2=O)cc1	none
COc1cccc(NC(=O)CN(C)C(=O)CSCC(=O)Nc2ccc(C)cc2)c1	none
FC(F)Oc1ccc(NC(=S)NCc2ccccc2)cc1	none
CCOC(=O)C1CCN(S(=O)(=O)c2cn(C)c(=O)n(C)c2=O)CC1	CHRM4 antagonist 32
O=C1c2cccc3c(N4CCCCC4)ccc(c23)C(=O)N1c1ccccn1	none
CCOc1ccc(C(C)=O)cc1COc1cccnc1[N+](=O)[O-]	none
COc1ccccc1C(=O)ON=C1c2ccccc2-c2ccccc21	none
O=C(CSc1nnc(C2CC2)n1Cc1ccco1)NCC(F)(F)F	none
CC(=O)N1CCN(C(=O)c2cccc(S(=O)(=O)N3c4ccccc4CC3C)c2)CC1 (stereo unspecified)	CHRM4 PAM 15.8
CC(C(=O)Nc1cccnc1)c1ccc([N+](=O)[O-])cc1 (stereo unspecified)	none
COc1cccc(OCC(=O)Nc2ccncc2)c1	none
Cc1ccccc1OCCNCC(C)O (stereo unspecified)	M5 PAM 28
CC(C)(C)S(=O)(=O)N1C[C@@H]2CC/C=C\C/C=C\2[C@H]1CCO	none
FC(F)Oc1ccc(NC(=S)NCc2ccccc2)cc1Cl	M5 antag 32.7
Cc1ccc(C)c(N/C(N)=N/c2nc(C)cc(C)n2)c1	M4 ag 91, CHRM4 antagonist 66, CHRM5 agonist 30
CC1C(=O)NN=C1C(=O)N/N=C\c1ccc(O)cc1O (stereo unspecified)	CHRM4 PAM 29
COC(=O)c1ccc(CN2CCN(C(C)C)C(CCO)C2)cc1 (stereo unspecified)	none
CN(C)CCCN1c2ccc(O)cc2Sc2ccc(Cl)cc21	M5 antag 55.8, CHRM4 antagonist 44.4
COc1ccc(N2CCN(C(=O)C3(S(=O)(=O)c4ccc(C)cc4)CC3)CC2)cc1	M5 PAM 23
C=CCN(C)CC/C=C1\c2ccccc2CSc2ccccc21	M5 antag 62, CHRM4 antagonist 52
COc1ccc(F)cc1S(=O)(=O)NCC(=O)NCc1cc(=O)n(C)c(=O)n1C	none
CCn1c(SCC(=O)NNC(=O)c2ccc(C)cc2)nnc1C(C)C	CHRM4 PAM 15
CCOC(=O)C1CCN(C(C)=C2C(=O)c3ccccc3C2=O)CC1	CHRM4 PAM 17
CC1CCCC(NC(=O)COC(=O)c2ccc(Br)o2)C1C (stereo unspecified)	CHRM4 PAM 22
CCC(CC)NC(=O)CN1CCN(S(=O)(=O)c2ccc(Br)s2)CC1	none
O=[N+]([O-])c1ccc(S(=O)(=O)CC2CSc3nc4ccccc4n32)cc1 (stereo unspecified)	CHRM4 PAM 33.5
CCN(CC)C(=O)CSc1nnc(-c2ccccn2)n1Cc1ccccc1	none
CC1=CC(C)C(C[N+]2(C)CCCCC2)C(C)C1 (stereo unspecified)	none
O=C(O)c1cc(-c2cccs2)[nH]n1	CHRM4 PAM 28.0
Cc1cc(C)cc(NC(=O)CSc2nc3nc(C)cc(C)n3n2)c1	none
COc1ccc(CNCC(O)(c2ccccc2)c2ccc(Cl)cc2)cc1 (stereo unspecified)	CHRM4 antagonist 28.2
O=C(CSc1nc2ccccc2s1)Nc1ccc(N2CCOCC2)c(Cl)c1	none
Cc1ccc(NC(=O)c2cc([N+](=O)[O-])ccc2N2CCOCC2)cc1S(=O)(=O)N(C)C	CHRM4 antagonist 49.0
Cc1noc(C)c1CN(C(=S)NC1CC2CCC1C2)c1ccccc1 (stereo unspecified)	M5 PAM 22.6
CCOC(=O)/C(=C/C=C1\Sc2cc(C)c(C)cc2N1CC)C(C)=O	none
CC(=O)NC(CC(=O)N1CCN(C(C)=O)CC1)c1ccccc1 (stereo unspecified)	none
NCCCCCc1nnc(SCc2cccc(Cl)c2)o1	M5 antag 80, CHRM4 antagonist 85
CSc1ccc(CN2CCC(Oc3cccc(C(=O)N4CCCC4)c3)CC2)cc1	M5 antag 69, CHRM4 antagonist 55
CCOC(=O)/C(=C\C=C1/Sc2ccccc2N1CC)C(C)=O	M4 ag 52.1, CHRM5 agonist 35.6
CCC(=O)N1CCCC(C(=O)c2ccc(-c3ccccc3)cc2)C1 (stereo unspecified)	none
Cc1[nH]c2ccccc2c1C(=O)COC(=O)c1ccc2c(=O)n3c(nc2c1)CCC3	none
CCOC(=O)CC(=O)CSc1nnc2sc3ccccc3n12	M5 PAM 34.7
CN1CCC(=C2c3ccccc3C=Cc3ccccc32)CC1	M5 antag 99, CHRM4 antagonist 100
CC(=O)c1cccc(N=C2NC(=O)CS2)c1	none
COc1cccc2c1C(=O)c1c(O)c3c(c(O)c1C2=O)C[C@@](O)(C(=O)CO)C[C@@H]3O[C@H]1C[C@H](N)[C@@H](O)[C@H](C)O1	none
CC(OC(=O)C1CCCCC1)C(=O)Nc1ccc(S(N)(=O)=O)cc1 (stereo unspecified)	CHRM4 PAM 22.4
Cc1nn(C)c(C)c1N1C(=O)c2cccc3c(N)ccc(c23)C1=O	M4 ag 82, M5 antag 28, CHRM4 antagonist 28, CHRM5 agonist 38
Nc1ccc(-c2c3ccc(=O)cc-3oc3cc(O)ccc23)cc1C(=O)O	M4 ag 548, M5 antag 30, CHRM4 antagonist 63, CHRM5 agonist 203
O=C(COC(=O)c1ccc[nH]c1=O)NC1CCCCC1	none
O=C(O)c1cccc2c1-c1ccccc1/C2=N\Nc1ccccc1	none
COc1ccc([C@@H](C)NC(=O)c2ccc3oc(C(C)C)nc3c2)cc1	none
CCOC(=O)c1ccc(NC(=O)c2cc3c(s2)CCC3)cc1	none
O=C1C=C(c2ccc(F)c(Cl)c2)C[C@@H](c2ccc(F)cc2)C1	none
O=[N+]([O-])/C=C\c1ccc(N2CCCC2)c(F)c1	M4 ag 40.7, M5 antag 78.0, CHRM4 antagonist 34.5, CHRM5 agonist 63.6
